Here are results for 19 molecules from PubChem BioAssay.

The nature of test [1]: reduced viability of SK-BR-3 breast cancer cells – cell-based, 24 h, human, pilot screen (AID 572;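 active means viability at or below 10% of carrier control in both of two separate runs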;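 further: compound exposure lasted between 18 and 24 h rather than exactly 24 h; 100% = carrier-treated control wells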). The note with it: SK-BR-3 viability, CellTiter-Glo luminescence, at 10 µM, stronger effect = lower value.
A short description of test [2]: HUVEC growth inhibition – cell-based, human, primary screen (AID 575;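 active means viability at or below 30% in both replicate assays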;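 further: 100% = median of untreated cell wells with 0.1% DMSO on each plate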). To be noted: HUVEC proliferation, CellTiter-Glo luminescence, 72 h; at 10 µM; stronger effect = lower value. The method, boiled down: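 material = primary HUVEC, no more than 12 passages | input = 1250 cells per well | controls = vehicle and MePR control wells | measured by = CTG luminescence | times = 72 h compound incubation | format = collagen-coated 384-well format | read-out = % viability vs DMSO wells | doses = single 10 µM dose, 0.1% DMSO, from 5x medium stock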

Test [3] can be described thus: H69AR cell proliferation blockers – human, duplicate replicates, primary screen (AID 580;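 active means viability at or under a set limit in both replicates, limit being median viability minus 3 SD, cut at about 48% in these data, passing the limit was not always enough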;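 further: 100% = mean luminescence of untreated wells and 0% = no signal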). The note with it: H69AR lung tumor cells viability, ATP luminescence, 72 h; at 10 µM; stronger effect = lower value.
Test [4] in a line: MRP1 drug-resistance reversers in H69AR cells – cell-based, doxorubicin co-treatment, pilot screen (AID 601;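 active means viability loss from added drug above about 55%, and viability with drug at most 40%, in both replicates, limit read from the data, passing the limit was not always enough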). The note with it: CellTiter-Glo, 72 h, at 10 µM; for differential viability (reversal): stronger effect = higher value.
Test [5] can be described thus: yeast transport mutant growth inhibition pilot in 384-well plates, post-Golgi transport modulator project (AID 636; in the data active means inhibition above about 31%). The note with it: absorbance 615 nm, about 18 h, stronger effect = higher value.
Test [6] can be described thus: growth suppression of yeast trafficking mutant, preliminary HTS, modulators of trafficking downstream of Golgi apparatus project, 1536-format plate, OD 615 nm (AID 637). To be noted: yeast transport mutant growth, absorbance 615 nm, 18 h; stronger effect = higher value.
The mark [7] stands for this setting: H69AR cells + 2 uM doxorubicin, measured here: viability with 2 uM doxorubicin, stronger effect = lower value.
The mark [8] stands for this setting: H69AR cells, compound alone cytotoxicity.

Each structure is given as a SMILES string. Active and inactive are the calls of the source. Unless noted, no stated cut-off is given here; in the data, active means inhibition above about 30%; inactive means the rest.

One may read the viability as a read-out of living cells in per cent, often relative to untreated cells. The inhibition is the drop in the measured response relative to a control, in per cent. Take `Cc1ccc2cc(CN(Cc3ccc(F)cc3)Cc3nnnn3C3CCCC3)c(=O)[nH]c2c1`: the viability is 100% (inactive) in test [1]; 71.2% (inactive) in test [2]; 78.7% (inactive) in test [3]; 74.4% in test [4] (setting [7]); 78.7% in test [4] (setting [8]). In addition, the differential viability (reversal) in test [4] (H69AR cells + 2 uM doxorubicin) was 4.34% (inactive). For the same molecule, the inhibition was -4.19% (inactive) in test [5] and 3.09% (inactive) in test [6].

Turning to `Cc1cc(=O)n2nc(N3CCC(C(=O)N4CCN(Cc5ccccc5)CC4)CC3)sc2n1`, the viability was 97% (inactive) in test [1]; 108% (inactive) in test [2]; 91.1% (inactive) in test [3]; 84.1% in test [4] (setting [7]); 91.1% in test [4] (setting [8]). For the same molecule, the differential viability (reversal) in test [4] (H69AR cells + 2 uM doxorubicin) was 7.01% (inactive). Also, the inhibition in test [5] was -3.24% (inactive); in test [6] it was -1.27% (inactive).

As to `CCOC(=O)CSc1nc2sc(C)c(C)c2c(=O)[nH]1`, the viability in test [1] is 98% (inactive); in test [2] it was 101% (inactive); in test [3], 92.2% (inactive); in test [4] (setting [7]) it was 108%; in test [4] (setting [8]) it was 92.2%. The differential viability (reversal) in test [4] (H69AR cells + 2 uM doxorubicin) is -15.3% (inactive). In addition, the inhibition was -4.79% (inactive) in test [5] and 13.3% (inactive) in test [6].

For the molecule `O=C(NCc1cccs1)C1CC(=O)N(C2CCCC2)C1` (configuration not stated), the viability was 87% (inactive) in test [1]; 91.1% (inactive) in test [2]; 94.4% (inactive) in test [3]; 87.3% in test [4] (setting [7]); 94.4% in test [4] (setting [8]). For the same molecule, in test [4] (H69AR cells + 2 uM doxorubicin), the differential viability (reversal) is 7.15% (inactive). Also, the inhibition in test [5] was 2.6% (inactive); in test [6] it was 8.03% (inactive).

On to `c1ccc(Cn2nnnc2C(c2cccs2)N2CCSCC2)cc1` (configuration not stated), for which the viability in test [1] was 98% (inactive); in test [2], 93.1% (inactive); in test [3], 81.6% (inactive); in test [4] (setting [7]) it was 84.2%; in test [4] (setting [8]) it was 81.6%. For the same molecule, in test [4] (H69AR cells + 2 uM doxorubicin), the differential viability (reversal) is -2.6% (inactive). The values for the inhibition in test [5] and in test [6] were -3.97% (inactive) and -4.35% (inactive), respectively.

Consider `COc1ccc(CNc2oc(-c3cccc4ccccc34)nc2C#N)cc1`, for which the viability in test [1] was 85% (inactive); in test [2] it was 95.5% (inactive); in test [3], 96.9% (inactive); in test [4] (setting [7]) it was 101%; in test [4] (setting [8]), 96.9%. In addition, in test [4] (H69AR cells + 2 uM doxorubicin), the differential viability (reversal) is -4.35% (inactive). Besides, the inhibition in test [5] was -4.93% (inactive); in test [6] it was -0.18% (inactive).

Take `CCOC(=O)Cc1csc(/C(=N/O)C(N)=O)n1`: the viability was 94% (inactive) in test [1]; 94.7% (inactive) in test [2]; 92.6% (inactive) in test [3]; 97.1% in test [4] (setting [7]); 92.6% in test [4] (setting [8]). In test [4] (H69AR cells + 2 uM doxorubicin), the differential viability (reversal) is -4.43% (inactive). The inhibition in test [5] is -1.82% (inactive); in test [6], -5.41% (inactive).

For `O=C(NCC12CC3CC(C1)CC(CNC(=O)N1CCCC1)(C3)C2)N1CCCC1`, the viability in test [1] is 78% (inactive); in test [2] it was 90.1% (inactive); in test [3], 84.8% (inactive); in test [4] (setting [7]), 89.5%; in test [4] (setting [8]), 84.8%. In test [4] (H69AR cells + 2 uM doxorubicin), the differential viability (reversal) was -4.64% (inactive). Besides, the inhibition was -10.3% (inactive) in test [5] and 1.77% (inactive) in test [6].

Regarding `Cc1cc(C)n2nc(SCC(=O)N(C)Cc3ccccc3)nc2n1`, the viability in test [1] was 109% (inactive); in test [2] it was 107% (inactive); in test [3], 81.7% (inactive); in test [4] (setting [7]), 102%; in test [4] (setting [8]) it was 81.7%. Besides, in test [4] (H69AR cells + 2 uM doxorubicin), the differential viability (reversal) is -20.2% (inactive). Also, the inhibition is -6.85% (inactive) in test [5] and 1.82% (inactive) in test [6].

As to `CCSc1nc(N)c(C#N)c(-c2ccccc2Cl)c1C#N`, the viability was 105% (inactive) in test [1]; 96.1% (inactive) in test [2]; 75.9% (inactive) in test [3]; 78.9% in test [4] (setting [7]); 75.9% in test [4] (setting [8]). Besides, the differential viability (reversal) in test [4] (H69AR cells + 2 uM doxorubicin) was -3% (inactive). The inhibition is 0.14% (inactive) in test [5] and 0% (inactive) in test [6].

Turning to `CCOCCCN(Cc1cc2cc(C)cc(C)c2[nH]c1=O)C(=O)N(CC)CC`, the viability in test [1] was 58% (inactive); in test [2] it was 116% (inactive); in test [3], 82% (inactive); in test [4] (setting [7]) it was 84.5%; in test [4] (setting [8]) it was 82%. Also, the differential viability (reversal) in test [4] (H69AR cells + 2 uM doxorubicin) is -2.52% (inactive). The values for the inhibition in test [5] and in test [6] were 0.93% (inactive) and 10% (inactive), respectively.

With `CSCCC(NC(=O)CCN1C(=O)c2ccccc2C1=O)C(=O)O` (configuration not stated), the viability in test [1] was 85% (inactive); in test [2], 101% (inactive); in test [3] it was 98.5% (inactive); in test [4] (setting [7]), 84.7%; in test [4] (setting [8]), 98.5%. Further, the differential viability (reversal) in test [4] (H69AR cells + 2 uM doxorubicin) was 13.8% (inactive). The results for the inhibition in test [5] and in test [6] were -3.01% (inactive) and 6.73% (inactive), respectively.

For the molecule `O=C(CSc1oc(-c2ccco2)nc1S(=O)(=O)c1ccccc1)NCC1CCCO1` (configuration not stated), the viability in test [1] is 97% (inactive); in test [2], 99.7% (inactive); in test [3] it was 86.5% (inactive); in test [4] (setting [7]) it was 80.5%; in test [4] (setting [8]), 86.5%. In addition, the differential viability (reversal) in test [4] (H69AR cells + 2 uM doxorubicin) is 5.96% (inactive). In addition, the results for the inhibition in test [5] and in test [6] were 4.66% (inactive) and -0.16% (inactive), respectively.

In the case of `COc1cccc(NC(=O)N2CCC(N3CCCCC3)CC2)c1`, the viability in test [1] was 92% (inactive); in test [2], 88.2% (inactive); in test [3], 94.5% (inactive); in test [4] (setting [7]), 97.1%; in test [4] (setting [8]), 94.5%. For the same molecule, the differential viability (reversal) in test [4] (H69AR cells + 2 uM doxorubicin) is -2.56% (inactive). Moreover, the inhibition in test [5] was -4.29% (inactive); in test [6] it was -0.49% (inactive).

On to `CC(CC(=O)NCc1ccccc1)C1CCCO1` (configuration not stated), for which the viability is 130% (inactive) in test [1]; 102% (inactive) in test [2]; 93.4% (inactive) in test [3]; 91.2% in test [4] (setting [7]); 93.4% in test [4] (setting [8]). For the same molecule, the differential viability (reversal) in test [4] (H69AR cells + 2 uM doxorubicin) is 2.22% (inactive). For the same molecule, the inhibition was -2.21% (inactive) in test [5] and 4.75% (inactive) in test [6].

In the case of `Cc1cc(C)nc(NC2=NCC(=O)N2c2ccc(Cl)cc2)n1`, the viability in test [1] was 99% (inactive); in test [2] it was 117% (inactive); in test [3] it was 97.1% (inactive); in test [4] (setting [7]) it was 95.4%; in test [4] (setting [8]), 97.1%. Also, the differential viability (reversal) in test [4] (H69AR cells + 2 uM doxorubicin) is 1.69% (inactive). In addition, the results for the inhibition in test [5] and in test [6] were -7.03% (inactive) and 0.55% (inactive), respectively.

Take `COC(=O)C1CCN(C(=O)CN2C(=O)NC(CCc3ccccc3)C2=O)CC1` (configuration not stated): the viability in test [1] is 119% (inactive); in test [2], 94.2% (inactive); in test [3], 91.7% (inactive); in test [4] (setting [7]) it was 90.9%; in test [4] (setting [8]) it was 91.7%. Besides, the differential viability (reversal) in test [4] (H69AR cells + 2 uM doxorubicin) was 0.73% (inactive). In addition, the inhibition in test [5] is -1.92% (inactive); in test [6], 3.87% (inactive).

With `CCn1c(SCC(=O)Nc2ccccc2N2CCCCC2)nc2c1c(=O)n(C)c(=O)n2C`, the viability in test [1] was 113% (inactive); in test [2], 75.4% (inactive); in test [3] it was 73.9% (inactive); in test [4] (setting [7]) it was 72.7%; in test [4] (setting [8]) it was 73.9%. Also, in test [4] (H69AR cells + 2 uM doxorubicin), the differential viability (reversal) was 1.19% (inactive). The values for the inhibition in test [5] and in test [6] were -6.13% (inactive) and 3.09% (inactive), respectively.

For `Cn1c(=O)c2c(nc(SCC(=O)N3CCCc4ccccc43)n2C)n(C)c1=O`, the viability in test [1] is 94% (inactive); in test [2], 107% (inactive); in test [3], 102% (inactive); in test [4] (setting [7]) it was 93.9%; in test [4] (setting [8]), 102%. The differential viability (reversal) in test [4] (H69AR cells + 2 uM doxorubicin) was 7.81% (inactive). Moreover, the figures for the inhibition in test [5] and in test [6] were 1.22% (inactive) and -2.73% (inactive), respectively.
